Experiments:
[1] = DPPH˙ scavenging activity; details: 30 min, 515 nm; tested 10–100 µg mL^−1
Outline: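 Test compound (10–100 µg mL⁻¹) or 80% methanol control was mixed 1:2 (v/v) with DPPH solution, shaken, and kept 30 min at room temperature in the dark. Absorbance was read at 515 nm. Scavenging % = 100 × (1 − A sample/A DPPH blank). Ferulic and syringic acids served as references. Run in triplicate.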

Cell viability [2] = assay type: cell-based; details: human, HUVEC cells
Outline: (§1)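 Caco-2 and Vero cells were grown in DMEM with 10% FBS, and HUVEC in DMEM-F12 with 10% FBS, at 37 °C and 5% CO₂. Cells were seeded at 5.000 per well 24 h before treatment. Test compound was diluted from a 100 mM DMSO stock into 1% FBS medium at 1, 10, 30, 50, 100 and 150 µM. Controls were 10% DMSO and medium alone. At 24, 48 and 72 h, cells got resazurin (0.5 mg mL⁻¹ solution) for 4 h, read at ex 560/em 590 nm. IC50 was from curve fitting.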

Cell viability [3] = assay type: cell-based; details: human, Caco-2 cells
Outline: as §1

Cell viability [4] = assay type: cell-based; details: African green monkey, Vero cells
Outline: as §1

Lipoperoxidation = details: 220 °C; for Reduction in secondary oxidation (TBARS) in comparison with SOcontrol / TBARS value: SO + additive 200 ppm; for TBARS value: 30 min
Outline: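 Sunflower oil with 200 ppm test compound was heated on a hot plate at 25, 100, 180 and 220 °C for 30 min (ramp 2 °C min⁻¹). Oil (0.5 mL) was vortexed with TBA/TCA/HCl and centrifuged 3500 rpm for 5 min. Supernatant was heated 90 °C for 15 min and read at 535 nm against an MDA curve, as nmol MDA per mL oil. Unsupplemented oil was the control. Run in triplicate.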

[5] = SO + additive at 200 ppm; for T 5 (5% mass loss) / T 10 (10% mass loss) / T 50 (50% mass loss) / T onset (decomposition temperature: onset temperature): TGA in air
Outline: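 Thermogravimetry of sunflower oil with 200 ppm test compound: about 10 mg oil in a Pt crucible was heated from ambient to 700 °C at 5 °C min⁻¹ in air (60 mL min⁻¹), with N₂ purge on the balance. Onset temperature and temperatures at 5, 10 and 50% mass loss came from TG/DTG curves and were compared with unsupplemented oil.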

[6] = Cytotoxic effect, summary over the three cell lines; assay type: cell-based; details: human (Caco-2, HUVEC); African green monkey (Vero), Caco-2, HUVEC and Vero cells
Outline: as §1

[7] = Schaal Oven Test, TBARS, sunflower oil; details: 60 °C, over 12 days
Outline: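 Schaal oven test (AOCS Cg5-97): supplemented olive or sunflower oil was held at 60 ± 5 °C in the dark for 12 days, sampled every 3 days. TBARS: oil was mixed with TBA/TCA/HCl and centrifuged. Supernatant was heated 90 °C for 15 min and read at 535 nm against an MDA curve (nmol MDA per mL oil). n = 3, compared with unsupplemented oil.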

Compound | Antioxidant capacity (DPPH), IC50 [1] | IC50 at 24 h (Cell viability [2]) | IC50 at 48 h (Cell viability [2]) | IC50 at 72 h (Cell viability [2]) | IC50 at 24 h (Cell viability [3]) | IC50 at 48 h (Cell viability [3]) | IC50 at 72 h (Cell viability [3]) | IC50 at 24 h (Cell viability [4]) | IC50 at 48 h (Cell viability [4]) | IC50 at 72 h (Cell viability [4]) | Reduction in secondary oxidation (TBARS) in comparison with SOcontrol (Lipoperoxidation) | T 5 (5% mass loss) [5] | T 10 (10% mass loss) [5] | T 50 (50% mass loss) [5] | T onset (decomposition temperature: onset temperature) [5] | IC50 [6] | other results
CCOc1ccc(/C=C/C(=O)O)cc1OC [Compound 3a, (E)-3-(4-Ethoxy-3-methoxyphenyl)acrylic acid] | 56.50 ± 2.38 µg/mL | > 100 µM | > 100 µM | > 100 µM | > 100 µM | > 100 µM | > 100 µM | > 100 µM | > 100 µM | > 100 µM | – | – | – | – | – | – | –
CCCOc1ccc(/C=C/C(=O)O)cc1OC [Compound 3b, (E)-3-(3-Methoxy-4-propoxyphenyl)acrylic acid] | 90.43 ± 1.63 µg/mL | > 100 µM | > 100 µM | > 100 µM | > 100 µM | > 100 µM | > 100 µM | > 100 µM | > 100 µM | > 100 µM | 5 times | 376 °C | 390 °C | 423 °C | 344 °C | – | TBARS value (Lipoperoxidation): 8.88 nmol/mL; Difference of degradation temperature in comparison to SO at 5% mass loss [5]: 35 °C; Difference of degradation temperature in comparison to SO at 10% mass loss [5]: 25 °C; Difference of degradation temperature in comparison to SO at 50% mass loss [5]: 4 °C
CCCCCOc1ccc(/C=C/C(=O)O)cc1OC [Compound 3c, (E)-3-(3-Methoxy-4-(pentyloxy)phenyl)acrylic acid] | >100 µg/mL | > 100 µM | > 100 µM | > 100 µM | > 100 µM | > 100 µM | > 100 µM | > 100 µM | > 100 µM | > 100 µM | 6 times | 370 °C | 386 °C | 424 °C | 343 °C | – | TBARS value (Lipoperoxidation): 7.68 nmol/mL; TBARS value (level of SO oxidation) (Lipoperoxidation; SO + additive): 7.68 nmol/L
CCCCCCOc1ccc(/C=C/C(=O)O)cc1OC [Compound 3d, (E)-3-(4-(Hexyloxy)-3-methoxyphenyl)acrylic acid] | >100 µg/mL | > 100 µM | > 100 µM | > 100 µM | > 100 µM | > 100 µM | > 100 µM | > 100 µM | > 100 µM | > 100 µM | – | – | – | – | – | – | –
CCCCCCCCOc1ccc(/C=C/C(=O)O)cc1OC [Compound 3e, (E)-3-(3-Methoxy-4-(octyloxy)phenyl)acrylic acid] | >100 µg/mL | 90 ± 1.03 µM | 53.1 ± 1.02 µM | 54.4 ± 1.05 µM | > 100 µM | > 100 µM | 96.2 ± 1.1 µM | > 100 µM | > 100 µM | > 100 µM | – | – | – | – | – | < 100 µM | –
CCCCCCCCCCOc1ccc(/C=C/C(=O)O)cc1OC [Compound 3f, (E)-3-(4-(Decyloxy)-3-methoxyphenyl)acrylic acid] | >100 µg/mL | 55.6 ± 1.05 µM | 26.4 ± 1.06 µM | 25.4 ± 1.08 µM | > 100 µM | 88.7 ± 1.08 µM | 76.8 ± 1.08 µM | > 100 µM | > 100 µM | > 100 µM | – | – | – | – | – | < 100 µM | –
COc1cc(C(=O)O)cc(OC)c1O [Compound 4, syringic acid, reference compound] | 4.53 ± 0.19 µg/mL | – | – | – | – | – | – | – | – | – | – | – | – | – | – | – | –
CCOc1c(OC)cc(C(=O)O)cc1OC [Compound 5a, 4-Ethoxy-3,5-dimethoxybenzoic acid] | 9.20 ± 0.91 µg/mL | > 100 µM | > 100 µM | > 100 µM | > 100 µM | > 100 µM | > 100 µM | > 100 µM | > 100 µM | > 100 µM | – | – | – | – | – | – | –
CCCOc1c(OC)cc(C(=O)O)cc1OC [Compound 5b, 3,5-Dimethoxy-4-propoxybenzoic acid] | 11.47 ± 0.58 µg/mL | > 100 µM | > 100 µM | > 100 µM | > 100 µM | > 100 µM | > 100 µM | > 100 µM | > 100 µM | > 100 µM | 5 times | 364 °C | 382 °C | 420 °C | 305 °C | – | Increase of onset temperature of mass loss (Tonset) in comparison with SO [5]: 24 °C
CCCCCOc1c(OC)cc(C(=O)O)cc1OC [Compound 5c, 3,5-Dimethoxy-4-(pentyloxy)benzoic acid] | 34.98 ± 2.23 µg/mL | > 100 µM | > 100 µM | > 100 µM | > 100 µM | > 100 µM | > 100 µM | > 100 µM | > 100 µM | > 100 µM | 5 times | 368 °C | 388 °C | 426 °C | 318 °C | – | TBARS values compared with control [7]: decreased the TBARS values; Increase of onset temperature of mass loss (Tonset) in comparison with SO [5]: 37 °C
CCCCCCOc1c(OC)cc(C(=O)O)cc1OC [Compound 5d, 4-(Hexyloxy)-3,5-dimethoxybenzoic acid] | >100 µg/mL | > 100 µM | > 100 µM | > 100 µM | > 100 µM | > 100 µM | > 100 µM | > 100 µM | > 100 µM | > 100 µM | – | – | – | – | – | – | –
CCCCCCCCOc1c(OC)cc(C(=O)O)cc1OC [Compound 5e, 3,5-Dimethoxy-4-(octyloxy)benzoic acid] | >100 µg/mL | > 100 µM | 55.9 ± 1.06 µM | 53.3 ± 1.05 µM | > 100 µM | > 100 µM | > 100 µM | > 100 µM | > 100 µM | > 100 µM | – | – | – | – | – | < 100 µM | –
CCCCCCCCCCOc1c(OC)cc(C(=O)O)cc1OC [Compound 5f, 4-(Decyloxy)-3,5-dimethoxybenzoic acid] | >100 µg/mL | 47.2 ± 1.04 µM | 35.4 ± 1.04 µM | 29.3 ± 1.09 µM | > 100 µM | 70 ± 1.06 µM | 62.8 ± 1.07 µM | > 100 µM | > 100 µM | > 100 µM | – | – | – | – | – | < 100 µM | –
